ChEMBL document CHEMBL5058577, “EUbOPEN Chemogenomics Library 2 (Multiplex)” (2022)

Test system: HEK-293T
Test: Multiplex assay against HEK293T
Assay type: toxicity, cell-based
Settings: human
In short: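 Cells were classed with CellPathfinder machine-learning gating, first as Hoechst high-intensity objects or normal cells, then (normal cells) as healthy, pyknosed or fragmented nuclei, and finally (pyknosed cells) as mitotic or apoptotic. Staining of live cells at seeding used Hoechst33342, BioTracker Green Microtubule Cytoskeleton Dye, MitoTracker Red and Annexin V Alexa Fluor 680, with imaging on a CQ1 microscope at 37°C and 5% CO2 after compound addition. Tubulin, mitochondrial-mass and membrane-permeability phenotypes are per cents of healthy-nucleus cells.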

[1] = 12 h, 1 µM, compound concentration 1 uM, replicate 1
[2] = 12 h, 1 µM, compound concentration 1 uM, replicate 2
[3] = 12 h, 10 µM, compound concentration 10 uM, replicate 1
[4] = 12 h, 10 µM, compound concentration 10 uM, replicate 2
[5] = 24 h, 1 µM, compound concentration 1 uM, replicate 1
[6] = 24 h, 1 µM, compound concentration 1 uM, replicate 2
[7] = 24 h, 10 µM, compound concentration 10 uM, replicate 1
[8] = 24 h, 10 µM, compound concentration 10 uM, replicate 2
[9] = 48 h, 1 µM, compound concentration 1 uM, replicate 1
[10] = 48 h, 1 µM, compound concentration 1 uM, replicate 2
[11] = 48 h, 10 µM, compound concentration 10 uM, replicate 1
[12] = 48 h, 10 µM, compound concentration 10 uM, replicate 2

Structure (SMILES): CC[C@@H](C)Nc1nc(C)nc2c(-c3ccc(OC)nc3C)c(C)nn12 [PEXACERFONT]
- Population Apoptotic (%) [1]: 33%
- Population Fragmented Nuclei (%) [1]: 7%
- Population Healthy Nuclei (%) [1]: 79%
- Population Hoechst High Intensity Objects (%) [1]: 6%
- Population Membrane Permeable-Phenotype (%) [1]: 0%
- Population Mitochondria Different-Phenotype (%) [1]: 45%
- Population Mitotic Cells (%) [1]: 66%
- Population Normal (%) [1]: 93%
- Population Pyknosed Nuclei (%) [1]: 13%
- Population Tubulin-Different-Phenotype (%) [1]: 34%
- Total Cell Count [1]: 399
- Population Apoptotic (%) [2]: 47%
- Population Fragmented Nuclei (%) [2]: 5%
- Population Healthy Nuclei (%) [2]: 82%
- Population Hoechst High Intensity Objects (%) [2]: 8%
- Population Mitochondria Different-Phenotype (%) [2]: 61%
- Population Mitotic Cells (%) [2]: 52%
- Population Normal (%) [2]: 91%
- Population Pyknosed Nuclei (%) [2]: 11%
- Population Tubulin-Different-Phenotype (%) [2]: 31%
- Total Cell Count [2]: 314
- Population Apoptotic (%) [3]: 38%
- Population Fragmented Nuclei (%) [3]: 6%
- Population Healthy Nuclei (%) [3]: 75%
- Population Hoechst High Intensity Objects (%) [3]: 8%
- Population Membrane Permeable-Phenotype (%) [3]: 0%
- Population Mitochondria Different-Phenotype (%) [3]: 59%
- Population Mitotic Cells (%) [3]: 61%
- Population Normal (%) [3]: 91%
- Population Pyknosed Nuclei (%) [3]: 17%
- Population Tubulin-Different-Phenotype (%) [3]: 54%
- Total Cell Count [3]: 451
- Population Apoptotic (%) [4]: 41%
- Population Fragmented Nuclei (%) [4]: 9%
- Population Healthy Nuclei (%) [4]: 74%
- Population Hoechst High Intensity Objects (%) [4]: 11%
- Population Membrane Permeable-Phenotype (%) [4]: 1%
- Population Mitochondria Different-Phenotype (%) [4]: 75%
- Population Mitotic Cells (%) [4]: 58%
- Population Normal (%) [4]: 88%
- Population Pyknosed Nuclei (%) [4]: 16%
- Population Tubulin-Different-Phenotype (%) [4]: 55%
- Total Cell Count [4]: 321
- Population Apoptotic (%) [5]: 24%
- Population Fragmented Nuclei (%) [5]: 8%
- Population Healthy Nuclei (%) [5]: 79%
- Population Hoechst High Intensity Objects (%) [5]: 3%
- Population Membrane Permeable-Phenotype (%) [5]: 0%
- Population Mitochondria Different-Phenotype (%) [5]: 26%
- Population Mitotic Cells (%) [5]: 75%
- Population Normal (%) [5]: 96%
- Population Pyknosed Nuclei (%) [5]: 11%
- Population Tubulin-Different-Phenotype (%) [5]: 21%
- Total Cell Count [5]: 508
- Population Apoptotic (%) [6]: 45%
- Population Fragmented Nuclei (%) [6]: 13%
- Population Healthy Nuclei (%) [6]: 76%
- Population Hoechst High Intensity Objects (%) [6]: 7%
- Population Mitochondria Different-Phenotype (%) [6]: 34%
- Population Mitotic Cells (%) [6]: 54%
- Population Normal (%) [6]: 92%
- Population Pyknosed Nuclei (%) [6]: 9%
- Population Tubulin-Different-Phenotype (%) [6]: 15%
- Total Cell Count [6]: 387
- Population Apoptotic (%) [7]: 37%
- Population Fragmented Nuclei (%) [7]: 6%
- Population Healthy Nuclei (%) [7]: 79%
- Population Hoechst High Intensity Objects (%) [7]: 7%
- Population Membrane Permeable-Phenotype (%) [7]: 1%
- Population Mitochondria Different-Phenotype (%) [7]: 46%
- Population Mitotic Cells (%) [7]: 62%
- Population Normal (%) [7]: 92%
- Population Pyknosed Nuclei (%) [7]: 14%
- Population Tubulin-Different-Phenotype (%) [7]: 52%
- Total Cell Count [7]: 612
- Population Apoptotic (%) [8]: 33%
- Population Fragmented Nuclei (%) [8]: 7%
- Population Healthy Nuclei (%) [8]: 78%
- Population Hoechst High Intensity Objects (%) [8]: 13%
- Population Membrane Permeable-Phenotype (%) [8]: 0%
- Population Mitochondria Different-Phenotype (%) [8]: 70%
- Population Mitotic Cells (%) [8]: 66%
- Population Normal (%) [8]: 86%
- Population Tubulin-Different-Phenotype (%) [8]: 48%
- Total Cell Count [8]: 371
- Population Apoptotic (%) [9]: 26%
- Population Fragmented Nuclei (%) [9]: 12%
- Population Healthy Nuclei (%) [9]: 80%
- Population Hoechst High Intensity Objects (%) [9]: 2%
- Population Membrane Permeable-Phenotype (%) [9]: 0%
- Population Mitochondria Different-Phenotype (%) [9]: 22%
- Population Mitotic Cells (%) [9]: 73%
- Population Normal (%) [9]: 97%
- Population Pyknosed Nuclei (%) [9]: 7%
- Population Tubulin-Different-Phenotype (%) [9]: 20%
- Total Cell Count [9]: 816
- Population Apoptotic (%) [10]: 41%
- Population Fragmented Nuclei (%) [10]: 10%
- Population Membrane Permeable-Phenotype (%) [10]: 1%
- Population Mitochondria Different-Phenotype (%) [10]: 27%
- Population Mitotic Cells (%) [10]: 58%
- Population Pyknosed Nuclei (%) [10]: 9%
- Population Tubulin-Different-Phenotype (%) [10]: 19%
- Total Cell Count [10]: 520
- Population Apoptotic (%) [11]: 40%
- Population Fragmented Nuclei (%) [11]: 13%
- Population Healthy Nuclei (%) [11]: 77%
- Population Hoechst High Intensity Objects (%) [11]: 7%
- Population Membrane Permeable-Phenotype (%) [11]: 1%
- Population Mitochondria Different-Phenotype (%) [11]: 45%
- Population Mitotic Cells (%) [11]: 59%
- Population Normal (%) [11]: 92%
- Population Pyknosed Nuclei (%) [11]: 9%
- Population Tubulin-Different-Phenotype (%) [11]: 38%
- Total Cell Count [11]: 692
- Population Fragmented Nuclei (%) [12]: 10%
- Population Healthy Nuclei (%) [12]: 72%
- Population Hoechst High Intensity Objects (%) [12]: 18%
- Population Membrane Permeable-Phenotype (%) [12]: 0%
- Population Mitochondria Different-Phenotype (%) [12]: 53%
- Population Mitotic Cells (%) [12]: 60%
- Population Normal (%) [12]: 81%
- Population Pyknosed Nuclei (%) [12]: 17%
- Population Tubulin-Different-Phenotype (%) [12]: 36%
- Total Cell Count [12]: 390
